Data as given in paper PMC5489371 (Leukemia & lymphoma, 2017).

Tests used:
[1] = QTc measurement; format: in vivo, human
[2] = system: patients with relapsed hematologic malignancies; assay: Response assessment, all 27 patients; format: in vivo, human; details: 95% CI: 53.7 – 88.8
Procedure, shortened: (§1)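 Open-label, single-centre, first-in-human 3+3 dose-escalation trial. Adults with relapsed or refractory CLL, Hodgkin or non-Hodgkin lymphoma (WHO 2008) or MM (IMWG criteria) had to have had at least one prior therapy; MM patients had prior immunomodulatory agent and proteasome inhibitor. Test compound was given orally Mon/Wed/Fri for three weeks of each 28-day cycle at 20, 40, 50 or 70 mg, until unacceptable toxicity or progression.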

[3] = system: MM cell lines (U266, H929, RPMI 8226, ARH-77, and IM-9); details: MM cell lines and primary MM cells; cited from earlier work
[4] = system: soluble CD44 (sCD44); assay: ELISA for soluble CD44 in serum of MM patients; format: in vivo, human
Procedure, shortened: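 Serum from relapsed multiple myeloma patients was collected at baseline before dosing and on cycle 1 day 15. Soluble human CD44 was measured by ELISA following the kit manufacturer's protocol. Patients took the oral HDAC inhibitor Monday, Wednesday and Friday for three weeks, then one week off, in 28-day cycles.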

[5] = Pharmacokinetic analysis of AR-42 in patient plasma; format: in vivo, human
[6] = system: patients with relapsed MM; assay: Response assessment, multiple myeloma patients; format: in vivo, human
Procedure, shortened: as §1

[7] = system: patients with relapsed lymphoma; assay: Response assessment, lymphoma patients; format: in vivo, human
Procedure, shortened: as §1

[8] = system: patients with relapsed hematologic malignancies; assay: Phase 1 dose escalation trial of single-agent AR-42: safety and tolerability; format: in vivo, human
[9] = system: patients treated with single agent panobinostat; details: cited from earlier work
[10] = between the 20 and 40 mg dose levels
[11] = between the 40 and 50 mg dose levels

Compound: AR-42
- QTc prolongation, highest grade ([1]; all 27 patients, not associated with cardiac events or dose reductions): ≤ 1 grade
- mean maximum QTc change ([1]; all patients, range 10 – 60, standard deviation 14.5): 27.4
- patients with stable disease for between 1 and 3 cycles [2]: 20 of 27
- potency in comparison to vorinostat [3]: four- to seven-fold more potent
- reduction of sCD44, mean difference ([4]; 10 MM patients, 95% CI: 3.19–32.72, paired t-test, p=0.0022): 17.95
- MM patients with decreased sCD44 levels ([4]; baseline vs cycle 1 day 15): nine
- MM patients in whom CD44 decreased more than 20% by day 15 ([4]; cycle 1 day 15): four
- peak concentration (geometric mean, %CV) ([5]; 20 mg oral, day 19, plasma): 0.335 (65.6) μM
- peak concentration (geometric mean, %CV) ([5]; 20 mg oral, day one, plasma): 0.383 (56.2) μM
- peak concentration (geometric mean, %CV) ([5]; 40 mg oral, day 19, plasma): 0.830 (27.9) μM
- peak concentration (geometric mean, %CV) ([5]; 40 mg oral, day one, plasma): 0.794 (23.8) μM
- peak concentration (geometric mean, %CV) ([5]; 50 mg oral, day one, plasma): 1.60 (37.5) μM
- fold increase in mean day one AUC0-∞ [5, 10]: 1.9 fold
- fold increase in mean day one Cmax [5, 10]: 2.1 fold
- fold increase in mean day one AUC0-∞ [5, 11]: 1.7 fold
- fold increase in mean day one Cmax [5, 11]: 2.0 fold
- Cycles of Treatment ([6]; MM patient ID 1, 20 mg (1a)): 1 cycles
- Cycles of Treatment ([6]; MM patient ID 4, 40 mg (2a)): 3 cycles
- Cycles of Treatment ([6]; MM patient ID 5, 40 mg (2a)): 18 cycles
- Cycles of Treatment ([6]; MM patient ID 6, 40 mg (2a)): 3 cycles
- Cycles of Treatment ([6]; MM patient ID 7, 40 mg (1b)): 3 cycles
- Cycles of Treatment ([6]; MM patient ID 8, 40 mg (1b)): 1 cycles
- Cycles of Treatment ([6]; MM patient ID 10, 50 mg (2b)): 1 cycles
- Cycles of Treatment ([6]; MM patient ID 11, 50 mg (2b)): 1 cycles
- Cycles of Treatment ([6]; MM patient ID 12, 50 mg (2b)): 1 cycles
- Cycles of Treatment ([6]; MM patient ID 13, 50 mg (2b)): 3 cycles
- Cycles of Treatment ([6]; MM patient ID 17, 70 mg (3b)): 5 cycles
- Cycles of Treatment ([6]; MM patient ID 20, 40 mg (4b)): 2 cycles
- Cycles of Treatment ([6]; MM patient ID 21, 40 mg (4b)): 1 cycles
- Cycles of Treatment ([6]; MM patient ID 22, 40 mg (4b)): 2 cycles
- Cycles of Treatment ([6]; MM patient ID 25, 40 mg (4b)): 2 cycles
- Cycles of Treatment ([6]; MM patient ID 26, 40 mg (4b)): 1 cycles
- Cycles of Treatment ([6]; MM patient ID 27, 40 mg (4b)): 3 cycles
- duration of disease control, one patient with MM ([6]; human, in vivo): 19 months
- MM patients who progressed during the first cycle ([6]; of 17 MM patients): four
- duration of disease control, one patient with mantle cell lymphoma ([7]; ongoing): 27 months
- best response in patients with relapsed lymphoma ([7]; ten patients): stable disease
- dose-limiting toxicities (DLTs) ([8]; in vivo): no DLTs were evident
- grade 3 or 4 fatigue ([8]; in vivo): no patient suffered grade 3 or 4 fatigue
- patients requiring hospitalization ([8]; in vivo): seven
- patients requiring temporary holds of study treatment ([8]; in vivo): seven
- patients with SAEs possibly, probably, or likely related to AR-42 ([8]; in vivo): five
- patients with neutropenia (grade 1 – 3) ([8]; in vivo): 11 patients
- patients with neutropenia (grade 1 – 4) ([8]; in vivo): 12 patients
- maximum tolerated dose (MTD) ([8]; oral, three times weekly (M-W-F) for three weeks of a 28-day cycle): 40 mg

Compound: Cc1[nH]c2ccccc2c1CCNCc1ccc(/C=C/C(=O)NO)cc1 [panobinostat]
- patients with fatigue [9]: 47.4%
